Measurements collected from several papers.
Compare with care: the assays were run in different laboratories.
Target: Serine/threonine-protein kinase 26 (STK26, Homo sapiens, UniProt Q9P289)

| Compound | assay | setting | quantity | value |
| --- | --- | --- | --- | --- |
| COc1cc(/C=C/C(=O)CC(=O)/C=C/c2ccc(O)c(OC)c2)ccc1O | enzyme activity, inhibitor | 1 µM | activity vs control | 75% |
| COc1cc(Nc2cnc(C#N)c(O[C@H](C)CN(C)C)n2)ncc1-c1cnn(C)c1 | enzyme activity, inhibitor, radiometric | 1 µM | remaining activity | 83% |
| O=C(NCCCNc1nc(Nc2cccc(NC(=O)N3CCCC3)c2)ncc1I)c1cccs1 | enzyme activity, inhibitor | 1 µM | inhibition | -93% |
| Cn1c2c(Cl)c(Cl)ccc2c2cc(N)[nH]c(=O)c21 | thermal stability, DSF | 10 µM | ΔTm | 1.5 °C |
| Nc1ncnc2occ(-c3ccc(NC(=O)Nc4cc(C(F)(F)F)ccc4F)cc3)c12 | cell-free assay, inhibitor | 20 µM | remaining signal | 2.6% |
| CN(C)c1nccc(-c2cnc3ncccn23)n1 | cell-free assay | 1 µM | remaining signal | 68% |
| Cn1c(=O)n(-c2ccc(C(C)(C)C#N)cc2)c2c3cc(-c4cnc5ccccc5c4)ccc3ncc21 | enzyme activity, inhibitor | 10 µM | remaining activity | 100% |
| FC(F)(F)Oc1cccc(-c2cnc3ccc(-c4ccncc4)nn23)c1 | enzyme activity, inhibitor, radiometric | 5 µM | activity vs control | 87% |
| CC(C)(C)c1nc(-c2cccc(NS(=O)(=O)c3c(F)cccc3F)c2F)c(-c2ccnc(N)n2)s1 | enzyme activity, inhibitor, radiometric | 1 µM | remaining activity | 103% |
| c1ccc(CNc2nc(N3CCOc4ccccc43)nc3c2CCCC3)cc1 | target engagement in cells, inhibitor, chemoproteomics | 20 mM | inhibition | 38.2% |
| CN(C(=O)c1ccccc1)c1cc(N(C)c2ccc3c(c2)CCc2ccc(C(=O)NCCN4CCOCC4)cc2C3=O)ccc1F | cell-free assay, competition with immobilised ligand | 1 µM | remaining binding | 78% |
| CN(C)C1CCN(CC#Cc2nn(C3CCCC3)c3nc(NCc4ccccc4)ncc23)C1 (stereo not drawn) | enzyme activity, inhibitor, FRET | 0.1 µM | inhibition | 9% |
| CS(=O)(=O)N1CCCC(NC(=O)[C@H](CCC2CCCCC2)NC(=O)c2ccc(CNc3ncnc4c3nnn4-c3ccccc3)cc2)C1 (stereo partly drawn) | cell-free assay, competition with immobilised ligand | 0.1 µM | remaining binding | 92% |
| CC(C)(C)C(=O)c1sc(NC2CCCCC2)nc1N | enzyme activity, inhibitor | 10 µM | remaining activity | 90% |
| COc1cc(-c2cc(-c3ccc(N4CCNCC4)cc3)cnc2C)cc(OC)c1OC | enzyme activity, inhibitor | 1 µM | inhibition | 12% |
| CN(C)C(=O)Cn1cc(-c2nc(C3(c4ccc(-c5cnc(N)nc5)cc4)CC3)no2)cn1 | cell-free assay, competition with immobilised ligand | 1 µM | remaining binding | 89% |
| Nc1nc(NC2CCCCC2)sc1C(=O)c1ccccc1 | enzyme activity, inhibitor | 10 µM | remaining activity | 76% |
| Cc1sc(C(=O)NC2COC2)cc1-n1cc(NC(=O)Nc2c(F)cccc2Cl)cn1 | enzyme activity, inhibitor | 10 µM | remaining activity | 72.4% |
| Cn1c2c(c3ccc(Cl)c(Cl)c31)C(C#N)C1(CCNCC1)NC2=O (racemic) | thermal stability, DSF | 10 µM | ΔTm | -0.5 °C |
| Oc1ccc(-c2nc(-c3ccncc3)c(-c3ccc(F)cc3)[nH]2)cc1 | cell-free assay | 0.5 µM | remaining signal | 101% |

| Compound | assay | setting | quantity | value |
| --- | --- | --- | --- | --- |
| N#CC1c2c([nH]c3c(Cl)c(Cl)ccc23)C(=O)NC12CCCCC2 (racemic) | thermal stability, DSF | 10 µM | ΔTm | 0.1 °C |
| O=C(NS(=O)(=O)c1ccc(NCC2CCOCC2)c([N+](=O)[O-])c1)c1ccc(N2CCN(Cc3ccc(C(F)(F)F)cc3-c3ccc(Cl)cc3)CC2)cc1Oc1cnc2[nH]ccc2c1 | cell-free assay, competition with immobilised ligand | 1 µM | remaining binding | 72% |
| N[C@@H]1CCN(c2nccc(-c3cnn4ncccc34)n2)C1 | cell-free assay | 1 µM | remaining signal | 100% |
| Oc1cccc(-c2nc(N3CCOCC3)c3oc4ncccc4c3n2)c1 | enzyme activity, inhibitor | 10 µM | remaining activity | 114% |
| NS(=O)(=O)c1cc(NC(=O)Cc2ccccc2)ccc1Oc1cccc(Cl)c1 | cell-free assay, competition with immobilised ligand | 1 µM | remaining binding | 99% |
| C[C@H]1CCN(c2nccc(-c3cnn4ncccc34)n2)C1 | cell-free assay | 1 µM | remaining signal | 73% |
| COc1cccc2c(NCc3ccccc3)nc(-n3c(N)nc4ccccc43)nc12 | target engagement in cells, inhibitor, chemoproteomics | 20 mM | inhibition | 31.1% |
| COc1cc(Cl)c(C(=O)N[C@@H](CN[C@H]2CC[C@@H](N)CC2)Cc2ccc(C#N)cc2)cc1-c1ccc(CN[C@H](C)c2ccc(C)cc2)o1 | enzyme activity, inhibitor | 1 µM | remaining activity | 94% |
| COc1cc(-c2cc(-c3ccc(N4CCNCC4)cc3)cnc2N)cc(OC)c1OC | enzyme activity, inhibitor | 0.1 µM | inhibition | 0% |
| CS(=O)(=O)c1cc(C2(NC(=O)c3cncc4c3cnn4-c3ccc(F)cc3)CC2)ccn1 | cell-free assay, competition with immobilised ligand | 1 µM | remaining binding | 97% |
| COc1cc2ncnc(Nc3ccc(Oc4ccccc4)cc3C)c2cc1OC | enzyme activity, inhibitor | 1 µM | inhibition | -2% |
| C[C@H](c1ccc(F)cc1)N(Cc1cccc(C(=O)O)c1)C(=O)c1cnc2ccccc2c1 | cell-free assay, competition with immobilised ligand | 1 µM | remaining binding | 79% |
| O=C1Nc2ccc(Cl)cc2C1=Cc1cc(Cl)c(O)c(Cl)c1 | cell-free assay | 0.5 µM | remaining signal | 101% |
| COc1ccnn2ncc(-c3ccnc(N(C)C)n3)c12 | cell-free assay | 1 µM | remaining signal | 86% |
| Cn1c2c(Cl)c(Cl)ccc2c2cc[nH]c(=O)c21 | thermal stability, DSF | 10 µM | ΔTm | 1.5 °C |
| CN(CCCC(F)(F)F)c1nccc(-c2cnn3ncccc23)n1 | cell-free assay | 1 µM | remaining signal | 100% |
| Cc1ccc(NC(=O)c2ccc(C)c(C(F)(F)F)c2)cc1C#Cc1nn(C2CCC(O)CC2)c2ncnc(N)c12 (stereo not drawn) | cell-free assay | 10 µM | remaining signal | 73% |
| O=C1NC(c2ccccn2)Sc2ccccc21 (stereo not drawn) | cell-free assay, competition with immobilised ligand | 1 µM | remaining binding | 80% |
| Cc1cnn2ncc(-c3ccnc(N(C)C)n3)c2c1 | cell-free assay | 1 µM | remaining signal | 98% |
